Measured values as given in ChEMBL document CHEMBL4732105, “First orally bioavailable prodrug of proteolysis targeting chimera (PROTAC) degrades cyclin-dependent kinases 2/4/6 in vivo” (Eur J Med Chem, 2021).
Calls of active or inactive are those of the source. The rule behind the calls is not given here.

Legend:
B16-F10 [1] = test: Induction of cell cycle arrest in mouse B16F10 cells assessed as accumulation at G2/M phase upto 100 uM incubated for 48 hrs by propidium iodide staining based flow cytometry; type: functional; conditions: dose microM <=100, time 48.0 hrs
A-375 [2] = test: Induction of apoptosis in human A-375 cells assessed as increase in cleaved PARP level incubated for 48 hrs by Western blot analysis; type: functional, cell-based; conditions: dose nM <=2000, time 48.0 hrs
In short: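 A375 and B16F10 cells incubated with compound for 48 h. Cleaved caspase-3, cleaved PARP, total P53, Bcl-2 and Bax measured by western blot.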

[3] = biological target: T1, Protein cereblon/Cyclin-dependent kinase 2 (Mus musculus) (UniProt P97377+Q8C7D2); test: Protac activity at CRBN/CDK2 in mouse B16F10 cells assessed as induction of CDK2 protein degradation at 100 nM for 6 hrsin presence of Pomalidomide by Western blot analysis; type: cell-based; conditions: B16-F10, time 6.0 hrs
T1 sequence (Q8C7D2 whole entry, looked up, other chains not shown): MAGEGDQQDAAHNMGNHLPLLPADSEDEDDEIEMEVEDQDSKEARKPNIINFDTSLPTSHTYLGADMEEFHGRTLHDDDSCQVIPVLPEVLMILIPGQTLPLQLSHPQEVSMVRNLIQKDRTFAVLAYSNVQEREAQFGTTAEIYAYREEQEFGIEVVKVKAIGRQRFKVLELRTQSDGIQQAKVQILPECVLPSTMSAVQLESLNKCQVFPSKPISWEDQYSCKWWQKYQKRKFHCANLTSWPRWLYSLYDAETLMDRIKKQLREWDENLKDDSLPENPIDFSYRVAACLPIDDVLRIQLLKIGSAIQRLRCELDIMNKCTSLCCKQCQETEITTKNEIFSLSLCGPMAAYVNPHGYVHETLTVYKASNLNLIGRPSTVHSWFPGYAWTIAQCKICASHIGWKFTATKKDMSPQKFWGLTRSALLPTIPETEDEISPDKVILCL
In short: (§1)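 B16F10 cells pre-treated 2 h with DMSO, pomalidomide (10 μM), MG132 (20 μM) or a parent CDK ligand, then exposed to 100 nM degrader for 6 h. CDK2/4/6 protein levels read by western blot.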

B16-F10 [4] = test: Induction of cell cycle arrest in mouse B16-F10 cells assessed as accumulation at G1 phase at 100 uM incubated for 48 hrs by propidium iodide staining based flow cytometry (reference value: 52.59%); type: functional
[5] = biological target: T1, Protein cereblon/Cyclin-dependent kinase 2 (Mus musculus); test: Protac activity at CRBN/CDK2 in mouse B16F10 cells assessed as induction of CDK2 protein degradation at 100 nM for 6 hrs in presence of proteasome inhibitor MG132 by Western blot analysis; type: cell-based; conditions: B16-F10; in short: as §1
B16-F10 [6] = test: Induction of apoptosis in mouse B16F10 cells assessed as viable cells at 125 nM incubated for 48 hrs by Annexin V-FITC/PI staining based flow cytometry (reference value: 95.9%); type: functional; conditions: read-out: Activity
A-375 [7] = test: Induction of apoptosis in human A-375 cells assessed as viable cells at 250 nM incubated for 48 hrs by Annexin V-FITC/PI staining based flow cytometry (reference value: 93.3%); type: functional; conditions: read-out: Activity
A-375 [8] = test: Induction of cell cycle arrest in human A-375 cells assessed as accumulation at G2 phase at 500 uM incubated for 48 hrs by propidium iodide staining based flow cytometry (reference value: 12.42%); type: functional
In short: (§2)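 Tumor cells incubated 48 h in complete medium with compound or DMSO at various concentrations, stained with propidium iodide, and DNA content read by flow cytometry. G0/G1, S and G2/M fractions reported; mean ± SD, n = 3, Student's t-test.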

B16-F10 [9] = test: Induction of cell cycle arrest in mouse B16-F10 cells assessed as accumulation at G2 phase at 25 uM incubated for 48 hrs by propidium iodide staining based flow cytometry (reference value: 18.22%); type: functional
A-375 [10] = test: Induction of apoptosis in human A-375 cells assessed as early apoptotic cells at 1000 nM incubated for 48 hrs by Annexin V-FITC/PI staining based flow cytometry (reference value: 2.82%); type: functional
[11] = biological target: T1, Protein cereblon/Cyclin-dependent kinase 2 (Mus musculus); test: Protac activity at CRBN/CDK2 in mouse B16F10 cells assessed as induction of CDK2 protein degradation at 100 nM for 6 hrsin presence of methyl 6-(7-cyclopentyl-6-(dimethylcarbamoyl)-7H-pyrrolo[2,3-d]pyrimidin-2-ylamino)nicotinate by Western blot analysis; type: cell-based; conditions: B16-F10, time 6.0 hrs; in short: as §1
B16-F10 [12] = test: Induction of apoptosis in mouse B16F10 cells assessed as necrotic cells at 125 nM incubated for 48 hrs by Annexin V-FITC/PI staining based flow cytometry (reference value: 0.21%); type: functional
A-375 [13] = test: Inhibition of colony formation in human A-375 cells at 250 to 500 nM measured after 7 days by crystal violet staining based colony formation assay; type: functional, cell-based; conditions: dose 250-500 nM, time 7.0 day
In short: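 Colony formation (long-term growth) assay in A375 and B16F10 cells under continuous compound exposure for 7 days, then clonogenic growth quantified. Mean ± SD, n = 3; Student's t-test.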

[14] = biological target: Protein cereblon/Cyclin-dependent kinase 6 (Mus musculus) (UniProt Q8C7D2+Q64261); test: Protac activity at CRBN/CDK6 in mouse B16F10 cells assessed as induction of CDK6 protein degradation at 100 nM for 6 hrsin presence of methyl 6-(7-cyclopentyl-6-(dimethylcarbamoyl)-7H-pyrrolo[2,3-d]pyrimidin-2-ylamino)nicotinate by Western blot analysis; type: cell-based; conditions: B16-F10, time 6.0 hrs; in short: as §1
Sequence of Protein cereblon/Cyclin-dependent kinase 6 (Mus musculus) (Q64261 whole entry, looked up): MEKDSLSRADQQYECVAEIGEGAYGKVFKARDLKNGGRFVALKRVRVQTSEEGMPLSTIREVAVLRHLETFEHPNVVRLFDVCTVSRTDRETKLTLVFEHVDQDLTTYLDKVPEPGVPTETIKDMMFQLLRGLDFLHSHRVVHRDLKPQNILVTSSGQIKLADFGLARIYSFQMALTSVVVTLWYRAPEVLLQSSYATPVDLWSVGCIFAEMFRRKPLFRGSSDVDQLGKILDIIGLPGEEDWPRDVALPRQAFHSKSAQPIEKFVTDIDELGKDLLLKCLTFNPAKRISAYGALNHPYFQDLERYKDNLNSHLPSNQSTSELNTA
Sequence of Protein cereblon/Cyclin-dependent kinase 6 (Mus musculus) (Q8C7D2 whole entry, looked up): as the sequence (Q8C7D2 whole entry, looked up, other chains not shown) above

[15] = biological target: T1, Protein cereblon/Cyclin-dependent kinase 2 (Mus musculus); test: Protac activity at CRBN/CDK2 in mouse B16F10 cells assessed as induction of CDK2 protein degradation after 12 hrs by Western blot analysis; type: cell-based; conditions: B16-F10, dose 62.5-1000 nM
In short: (§3)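 B16F10 and A375 cells treated with DMSO or serial dilutions of compound for 12 h (concentration series), or for the indicated times (time course). CDK2, CDK4 and CDK6 protein levels determined by western blot.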

[16] = biological target: T2, Protein cereblon/Cyclin-dependent kinase 4 (Mus musculus) (UniProt P30285+Q8C7D2); test: Protac activity at CRBN/CDK4 in mouse B16F10 cells assessed as induction of CDK4 protein degradation at 500 nM by Western blot analysis; type: cell-based; conditions: B16-F10, time hrs <=12, TDE = time-dependent effect; in short: as §3
T2 sequence (P30285 whole entry, looked up): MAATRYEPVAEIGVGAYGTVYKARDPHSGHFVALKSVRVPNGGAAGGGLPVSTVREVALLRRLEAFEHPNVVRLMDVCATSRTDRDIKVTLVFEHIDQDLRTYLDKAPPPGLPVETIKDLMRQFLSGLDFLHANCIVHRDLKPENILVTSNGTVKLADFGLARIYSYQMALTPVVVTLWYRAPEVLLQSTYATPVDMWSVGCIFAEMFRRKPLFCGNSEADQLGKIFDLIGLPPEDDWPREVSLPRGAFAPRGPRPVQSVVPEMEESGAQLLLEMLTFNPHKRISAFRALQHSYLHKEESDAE
T2 sequence (Q8C7D2 whole entry, looked up): as the sequence (Q8C7D2 whole entry, looked up, other chains not shown) above

[17] = biological target: Protein cereblon/Cyclin-dependent kinase 4 (Homo sapiens) (UniProt P11802+Q96SW2); test: Protac activity at CRBN/CDK4 in human A-375 cells assessed as induction of CDK4 protein degradation at 1000 nM by Western blot analysis; type: cell-based; conditions: time hrs <=12, TDE = time-dependent effect; in short: as §3
Sequence of Protein cereblon/Cyclin-dependent kinase 4 (Homo sapiens) (P11802 2-303 limits assumed): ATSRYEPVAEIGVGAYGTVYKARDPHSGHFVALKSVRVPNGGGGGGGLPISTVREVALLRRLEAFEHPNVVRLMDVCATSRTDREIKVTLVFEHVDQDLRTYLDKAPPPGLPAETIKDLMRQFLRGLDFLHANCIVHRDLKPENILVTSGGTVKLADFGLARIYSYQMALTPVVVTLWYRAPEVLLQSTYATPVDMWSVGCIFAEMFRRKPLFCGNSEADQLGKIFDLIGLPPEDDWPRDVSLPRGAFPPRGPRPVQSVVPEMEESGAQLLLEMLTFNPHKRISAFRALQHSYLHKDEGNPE
Sequence of Protein cereblon/Cyclin-dependent kinase 4 (Homo sapiens) (Q96SW2 whole entry partner): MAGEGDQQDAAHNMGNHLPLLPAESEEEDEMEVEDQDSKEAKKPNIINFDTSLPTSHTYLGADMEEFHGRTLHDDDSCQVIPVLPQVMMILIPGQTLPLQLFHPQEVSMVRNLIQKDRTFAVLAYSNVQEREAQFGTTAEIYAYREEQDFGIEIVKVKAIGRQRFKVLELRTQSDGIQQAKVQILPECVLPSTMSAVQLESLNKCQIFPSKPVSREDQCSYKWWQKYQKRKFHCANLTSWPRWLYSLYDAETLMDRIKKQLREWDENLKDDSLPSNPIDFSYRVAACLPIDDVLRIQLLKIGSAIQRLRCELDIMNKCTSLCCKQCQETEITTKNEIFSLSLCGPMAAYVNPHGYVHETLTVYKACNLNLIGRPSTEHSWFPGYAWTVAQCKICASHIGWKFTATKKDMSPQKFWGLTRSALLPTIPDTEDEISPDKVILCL

B16-F10 [18] = test: Induction of apoptosis in mouse B16F10 cells incubated for 48 hrs by Annexin V-FITC/PI staining based flow cytometry; type: functional, cell-based; conditions: dose nM <=1000, time 48.0 hrs
A-375 [19] = test: Induction of apoptosis in human A-375 cells assessed as necrotic cells at 500 nM incubated for 48 hrs by Annexin V-FITC/PI staining based flow cytometry (reference value: 0.602%); type: functional
[20] = biological target: T2, Protein cereblon/Cyclin-dependent kinase 4 (Mus musculus); test: Protac activity at CRBN/CDK4 in mouse B16F10 cells assessed as induction of CDK4 protein degradation at 100 nM for 6 hrsin presence of Ribociclib by Western blot analysis; type: cell-based; conditions: B16-F10, time 6.0 hrs
B16-F10 [21] = test: Induction of apoptosis in mouse B16F10 cells assessed as late apoptotic cells at 500 nM incubated for 48 hrs by Annexin V-FITC/PI staining based flow cytometry (reference value: 0.551%); type: functional
B16-F10 [22] = test: Induction of apoptosis in mouse B16F10 cells assessed as necrotic cells at 250 nM incubated for 48 hrs by Annexin V-FITC/PI staining based flow cytometry (reference value: 0.21%); type: functional
A-375 [23] = test: Induction of cell cycle arrest in human A-375 cells assessed as accumulation at G2 phase at 1000 uM incubated for 48 hrs by propidium iodide staining based flow cytometry (reference value: 12.42%); type: functional; in short: as §2
B16-F10 [24] = test: Induction of apoptosis in mouse B16F10 cells assessed as early apoptotic cells at 125 nM incubated for 48 hrs by Annexin V-FITC/PI staining based flow cytometry (reference value: 3.52%); type: functional
A-375 [25] = test: Induction of apoptosis in human A-375 cells assessed as necrotic cells at 250 nM incubated for 48 hrs by Annexin V-FITC/PI staining based flow cytometry (reference value: 0.602%); type: functional

Activity [3]: inactive | Activity [5]: inactive | Activity [11]: inactive | Activity [14]: inactive | Activity [15]: Dose-dependent effect | Activity [16]: Tde | Activity [17]: Tde | Activity [20]: inactive
SMILES: CN(C)C(=O)c1cc2cnc(Nc3ccc(C(=O)NCCCCCCNc4cccc5c4C(=O)N(C4CCC(=O)NC4=O)C5=O)cc3)nc2n1C1CCCC1 (stereo not given)
Activity (B16-F10 [1]): Active | Activity (A-375 [2]): Dose-dependent effect | Activity (B16-F10 [4]): 52.42% | viability at 0.125 µM (B16-F10 [6]): 86.1% | viability at 0.25 µM (A-375 [7]): 90.5% | Activity (A-375 [8]): 13.67% | Activity (B16-F10 [9]): 19.56% | Activity (A-375 [10]): 29.3% | Activity (B16-F10 [12]): 0.289% | inhibition (A-375 [13]): Active | Activity (B16-F10 [18]): Dose-dependent effect | Activity (A-375 [19]): 0.153% | Activity (B16-F10 [21]): 1.63% | Activity (B16-F10 [22]): 0.14% | Activity (A-375 [23]): 16.68% | Activity (B16-F10 [24]): 7.15% | Activity (A-375 [25]): 0.144%
